In PMC12215028 (Scientific Reports, 2025):

What was measured:
A549 cells = assay: Subcutaneous xenograft mouse model; assay type: in vivo, BALB/c-nude male mice; details: 30 mg/kg
Method in brief: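 Male BALB/c nude mice aged 6–7 weeks, under isoflurane, received 5 × 10⁶ A549 cells in 50 µL PBS plus 50 µL Matrigel subcutaneously in the flank. Groups of six received vehicle, test compound or reference compound by oral gavage three times weekly for 27 days. Vehicle was Tween 80:PEG400:ethanol:5% glucose 1:6:3:20, at 100 µL per 25 g mouse. Tumors were caliper-measured three times weekly; endpoint was about 1,500 mm³ or distress.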

[1] = test system: A549 xenograft tumor tissue; assay: H&E staining of xenograft tumor tissue; assay type: in vivo, BALB/c-nude male mice; details: 30 mg/kg; compared to the vehicle group
Method in brief: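 A549 cells (5 × 10⁶ in PBS plus Matrigel) were implanted subcutaneously into the flank of male nude mice aged 6–7 weeks. Compound was given by oral gavage three times weekly. Paraffin tumor sections were deparaffinized in xylene and rehydrated through graded ethanol. They were stained with hematoxylin for 30 s, differentiated in acid alcohol (0.3% HCl in 70% ethanol) and stained with eosin for 2 min. Sections were then dehydrated, cleared and mounted, and staining was quantified by image analysis.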

p-EGFR(Y1068) = assay: Western blot, NSCLC cell lines; assay type: cell-based, human; details: A549 and H460 cells; 50 µM
Method in brief: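 Cells were plated at 150,000 per well and treated with test compound or DMSO for 24 h. They were lysed in RIPA buffer with PMSF, DTT, NaF, Na₃VO₄ and protease inhibitors for 30 min on ice, then spun at 13,000 rpm for 30 min at 4 °C. Protein was quantified by Bradford assay and resolved by SDS-PAGE. Blots were probed with secondary antibodies at 1:5000 for 1 h at RT, detected by chemiluminescence and quantified by densitometry.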

p-EGFR = assay: Immunohistochemistry of xenograft tumor tissue; assay type: in vivo, BALB/c-nude male mice; details: tumor tissues; compared to the vehicle group
Method in brief: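 Paraffin sections of subcutaneous A549 flank tumors from nude mice were deparaffinized and rehydrated, and peroxidase was blocked with H₂O₂. Antigen retrieval used 0.01 M citrate (pH 6.0) at boiling for 10 min. Sections were blocked in normal goat serum for 1 h at RT, then incubated with anti-p-EGFR (Y1068) at 1:100 overnight at 4 °C. Detection used a biotinylated secondary (1 h, RT), ABC reagent (30 min) and DAB, with hematoxylin counterstain.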

[2] = test system: A549, H460, H1299, and HCC827 cell lines; assay: MTT assay, statements over all four lines; assay type: cell-based, human; details: 48 h
Method in brief: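 H460, H1299 and HCC827 cells were kept in RPMI1640 with 10% FBS at 37 °C and 5% CO₂. A549 cells were plated at 2,500 per well. Cells were exposed to 0–50 µM test compound (final; 3.125–50 µM twofold steps) or DMSO control for 24, 48 and 72 h. MTT was then added for 2 h at 37 °C, formazan was dissolved in DMSO, and OD was read at 570 nm. Data are mean ± standard deviation; IC50 was calculated from viability.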

CC(C)=CC(=O)O[C@H]1Cc2cc3ccc(=O)oc3cc2OC1(C)C [decursin]
tumor size at the experimental endpoint (A549 cells; oral gavage three times per week, 27 days, vs vehicle): no statistically significant reduction | body weight changes (A549 cells; vs control, throughout the experimental period): no significant difference | tumor cell density (H&E) [1]: did not show a significant difference | p-EGFR(Y1068) expression levels (p-EGFR(Y1068)): failed to inhibit EGFR phosphorylation | p-EGFR-positive cells / expression (IHC) (p-EGFR): not significantly reduced | cytotoxicity [2]: significant cytotoxicity at 50 µM
